The entries come from a sample that favours hits as a whole.
HCT116 PTEN-null = PTEN-deleted cell growth suppression. AID 827. viability, % at 10 µM. 1.2% of 140,000 active. HCT116 PTEN-null viability, CellTiter-Glo, 60 h; hits give low values;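 active = viability at or below a set limit, 4 SD under the median of all tested compounds, cut at about 3.7% in these data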;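 note: PTEN knockout HCT116 line with beta catenin targeted HCT116 as companion control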
HCT116 bCat-KO = beta-catenin-lacking colon tumor cell growth suppression | HCT116 beta-catenin knockout viability, CellTiter-Glo, 60 h; hits give low values | viability, % at 10 µM | 1.5% of 140,000 active | AID 818;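 active = viability at or under a set limit, the compound median less 4 SD, cut at about 6% in these data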
Lung fibro prol = blocks proliferation of human lung fibroblasts. LL 47 human lung fibroblast viability, ATP luminescence; hits give low values. viability, % at 10 µM. 1.1% of 85,000 active. AID 719;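 active = viability at or below 50% in the single dose screen; inactive = viability above 50%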;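 note: compound exposure lasted 72 h before the ATP readout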
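Material: human lung fibroblast line LL 47, low passage; Evaluation: viability percentage against median untreated-cell control; Buffer or medium: 15% FBS in IMEM; Incubation: 72 h compound exposure at 37 °C after overnight plating; Dosing: 0.1% DMSO in all compound wells; Measured by: CellTiter-Glo luminescence.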
H69AR growth 86K = growth inhibitors of human H69AR lung tumor cells; H69AR lung tumor viability, ATP luminescence, 72 h; hits give low values; viability, % at 10 µM; 6% of 85,000 active; AID 598;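 active = viability at or below 40%; inactive = viability above 40%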;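 note: multidrug resistant small cell line overexpressing MRP-1 efflux transporter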
HUVEC prolif 384 = human endothelial cell proliferation inhibition; HUVEC proliferation, CellTiter-Glo luminescence, 72 h; hits give low values; viability, % at 10 µM (by protocol); AID 648; 1.1% of 86,000 active;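 active = viability at or below 30%; inactive = viability above 30%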
Large screens that a line does not name were inactive.

COc1ccc(-c2cc(C(=O)Nc3nc4ccccc4s3)c3ccccc3n2)cc1OC	none (no result: Lung fibro prol, H69AR growth 86K, HUVEC prolif 384)
Cc1ccc(-c2nnc3ccc(SCC(=O)N4CCc5ccccc54)nn23)cc1	H69AR growth 86K 32
O=C(CCCCCC(=O)N(CCO)CCO)N(CCO)CCO	H69AR growth 86K 26
CCCc1cc(=O)[nH]c(/N=C(/NC(=O)c2ccccc2)Nc2ccc3c(c2)OCCO3)n1	H69AR growth 86K 32 (no result: HCT116 PTEN-null, HCT116 bCat-KO)
O/N=C(\c1ccc(Cl)cc1)c1cc2ccccc2o1	H69AR growth 86K 1.9
CCOC(=O)Cc1c(C)nc2cc(-c3ccc(C(C)(C)C)cc3)[nH]n2c1=O	H69AR growth 86K 37.3
OCCNCc1cc(Br)ccc1OCc1ccc(Cl)cc1Cl	HCT116 bCat-KO 4.7 (no result: Lung fibro prol, H69AR growth 86K, HUVEC prolif 384)
CCCNC(=O)c1c(N)n(-c2ccc3c(c2)OCO3)c2nc3ccccc3nc12	Lung fibro prol 7.6, H69AR growth 86K 8.6
CC1CN(C(=O)CSc2ncnc3sccc23)CC(C)O1 (centres undefined)	none
CCN(CC)S(=O)(=O)c1ccc(-c2nnc(SCC(=O)Nc3nc(C)cs3)o2)cc1	none
O=C(/C=C/c1cccc(Cl)c1)c1nc2ccccc2[nH]1	HCT116 PTEN-null 1.0, HCT116 bCat-KO 0.7 (no result: Lung fibro prol, H69AR growth 86K, HUVEC prolif 384)
Cc1ccc(C(=O)CSc2nnc(-c3ccc4[nH]c(C)c(C)c4c3)o2)cc1C	HCT116 PTEN-null 2.1, HCT116 bCat-KO 4.2 (no result: Lung fibro prol, H69AR growth 86K, HUVEC prolif 384)
CCc1cc2c(=O)c(-c3nc4ccccc4n3C)c(C)oc2c(CN2CCN(C)CC2)c1O	none (no result: Lung fibro prol, H69AR growth 86K, HUVEC prolif 384)
CS(=O)(=O)N1CCc2cc(-c3csc(NC(=O)Cc4ccccc4)n3)ccc21	none
CC(C)(C)c1ccc(C(O)CCCN2CCC(C(O)(c3ccccc3)c3ccccc3)CC2)cc1 (centres undefined)	HCT116 PTEN-null 0.8, HCT116 bCat-KO 0.7, Lung fibro prol 2.6, H69AR growth 86K 0.8, HUVEC prolif 384 2.4
COc1ccc2c(c1OC)C(=O)N1c3ccccc3C(=O)N(c3ccc(F)cc3)C21 (centres undefined)	H69AR growth 86K 12
Cc1cc(=O)oc2cc(NC(=O)C3COc4ccccc4O3)ccc12 (centres undefined)	H69AR growth 86K 39.4
CCCn1c(NC(=S)Nc2ccccc2)nc2ccccc21	none (no result: Lung fibro prol, H69AR growth 86K, HUVEC prolif 384)
CSc1nnc(-c2cc3c(-c4ccccc4)nn(C)c3s2)n1C	none (no result: Lung fibro prol, H69AR growth 86K, HUVEC prolif 384)
COC(=O)c1cc(NC(=O)C2COc3ccccc3O2)cc(C(=O)OC)c1 (centres undefined)	none
CCOc1ccc(C2=Nn3c(nnc3-c3ccccn3)SC2)cc1	H69AR growth 86K 30
CS(=O)(=O)c1ccc2nc(NC(=O)c3cccs3)sc2c1	H69AR growth 86K 25
Cc1ccc(Cl)cc1NC(=O)CSC(N)=O	H69AR growth 86K 7.6
CCn1nnc(-c2ccccc2NC(=O)c2cc(OC)cc(OC)c2)n1	none
OC(CN1CCN(c2ccccc2)CC1)c1c[nH]c2ccccc12 (centres undefined)	H69AR growth 86K 37.9
CCOCCCNC(=O)c1c(-c2ccccc2)noc1C	none
O=c1cc(-c2ccccc2)[nH]c2ccccc12	H69AR growth 86K 31
Cc1ccc(S(=O)(=O)N2CCCC(C(=O)NCc3cccnc3)C2)cc1Cl (centres undefined)	none
Cc1ccc(NC(=O)CCNS(=O)(=O)c2cc(Br)cnc2N)cc1Cl	none (no result: Lung fibro prol, H69AR growth 86K, HUVEC prolif 384)
CN1C(=O)CC(C(=O)Nc2ccc(F)cc2)SC1=Nc1ccc2c(c1)OCO2 (centres undefined)	none
CCCCOP(=O)(OCCCC)C1(NS(=O)(=O)c2ccccc2)C=CC(=O)c2ccccc21 (centres undefined)	H69AR growth 86K 12
C=CCOC(=O)C1=C(C)OC(N)=C(C#N)C1c1c(C)nn(-c2ccccc2)c1Cl (centres undefined)	H69AR growth 86K 29
Cc1cc2ncn(C(=O)c3ccc4c(c3)OCO4)c2cc1C	none
Cc1ccc(S(=O)(=O)N2CCN(C(=O)CSc3nc4ccccc4c(=O)[nH]3)CC2)c(C)c1	none
Cc1ccc(-c2c(=O)n(OCc3ccccn3)c3ccccc3[n+]2[O-])cc1	none (no result: Lung fibro prol, H69AR growth 86K, HUVEC prolif 384)
COc1ccc(-n2ncc3c(NCC4CCCO4)ncnc32)cc1 (centres undefined)	none
O=C(CC1Sc2ccccc2NC1=O)Nc1cccnc1 (centres undefined)	none (no result: Lung fibro prol, H69AR growth 86K, HUVEC prolif 384)
COc1ccccc1Cn1c(=O)c2ccccc2n2c(Sc3ncnc4sccc34)nnc12	H69AR growth 86K 1.4
COc1cccc(C2=CC(c3ccccc3)n3nnnc3N2)c1 (centres undefined)	none (no result: Lung fibro prol, H69AR growth 86K, HUVEC prolif 384)
Cc1cccc(C)c1NC(=O)c1ccc([N+](=O)[O-])s1	none (no result: Lung fibro prol, H69AR growth 86K, HUVEC prolif 384)
CCS(=O)(=O)CCSc1nc2c(cc1C#N)CCCC2	none
Cc1nc2nc(C)c(CCC(=O)NCc3ccc4c(c3)OCO4)c(C)n2n1	H69AR growth 86K 26.4
Cc1ccc(NC(=S)N/N=C/c2ccc([N+](=O)[O-])s2)cc1	HCT116 PTEN-null 1.8, HCT116 bCat-KO 1.6 (no result: Lung fibro prol, H69AR growth 86K, HUVEC prolif 384)
CCc1cccc(NC(=O)CSC2=NS(=O)(=O)c3ccccc32)c1	Lung fibro prol 50, H69AR growth 86K 3.5
Cc1oc(-c2ccc(Cl)cc2)nc1CN1CCC(C(=O)NCc2cccs2)CC1	none
Oc1ccc2ccccc2c1N=Nc1ccccn1	HCT116 PTEN-null 2.6, HCT116 bCat-KO 2.4 (no result: Lung fibro prol, H69AR growth 86K, HUVEC prolif 384)
COc1ccc(OC)c(C2C=C(c3ccc(C)c(C)c3)Nc3nnnn32)c1 (centres undefined)	H69AR growth 86K 14
Cc1cc(C)c2nc(N3CCC(C(=O)NCCCN4CCCCC4)CC3)sc2c1	HCT116 PTEN-null 2.3, HCT116 bCat-KO 3.1, Lung fibro prol 2.7, HUVEC prolif 384 4.0
CCN(CCNC(=O)C1CCCN(Cc2nc(-c3ccc(OC)cc3)oc2C)C1)c1ccccc1 (centres undefined)	H69AR growth 86K 32, HUVEC prolif 384 4.7 (no result: Lung fibro prol)
CC(C)CCn1c(O)c(N=Nc2ccccn2)c2ccccc21	none (no result: Lung fibro prol, H69AR growth 86K, HUVEC prolif 384)
O=C(N/N=C\c1ccc(Cl)s1)c1ccc(Cn2cccn2)o1	none (no result: Lung fibro prol, H69AR growth 86K, HUVEC prolif 384)
Clc1ccc(-c2nc(NCCN3CCOCC3)c3ccccc3n2)cc1	HUVEC prolif 384 9.6
CCOc1cc(C2C(C(=O)OC)=C(C)N=C3SCCC(=O)N32)ccc1OC(C)=O (centres undefined)	none
Cc1ncc(CCl)c2c1OC(C)(C)OC2	H69AR growth 86K 2.8
O=C(NCc1ccco1)C1CCN(C(=O)c2cc3sccc3n2Cc2ccc(F)cc2)CC1	none
Cc1cc(Cl)c(S(=O)(=O)N2CCN(c3ccc(F)cc3)CC2)cc1OCC(=O)NC1CCCCC1	H69AR growth 86K 36.1
O=C(Nc1ccccc1)c1ccc(NCCN2CCOCC2)c(S(=O)(=O)N2CCOCC2)c1	none
CCCCN(C(=O)c1ccc(Cl)cc1)C1CC2CCC(C1)N2C (centres undefined)	H69AR growth 86K 36
CCOC(=O)CSC1=C(C#N)C(c2ccc(F)cc2)C(C(C)=O)=C(C)N1 (centres undefined)	none
